This passage reports IC50 and LD50 results from ChEMBL document CHEMBL1165908, “Novel benzimidazole-pyrimidine conjugates as potent antitumor agents” (Eur J Med Chem, 2010).

pIC50: −log10 of the molar value. Structures can show the parent of a compound that is named as a salt.

The subject of one data set is GOTO. The experiment in a line: Cytotoxicity against human GOTO cells after 3 days by MTT assay. The following applies: 72 h. It is filed as functional, cell-based. The gist of the method: (§1)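 Cells grown in RPMI 1640 with 10% fetal calf serum, plated at 2 × 10^4 cells, held 12 h at 37 °C in 5% CO2, then exposed to test sample for 3 days at 37 °C. MTT added for 4 h, formazan dissolved in DMSO, absorbance read at 570 nm. IC50 taken as 50% growth inhibition relative to untreated control; each experiment run at least 3 times.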

For the next data set, the system named is U-937. Briefly: Cytotoxicity against human U937 cells after 3 days by MTT assay. The class given is functional, cell-based. The following applies: U-937, 72 h. The method, boiled down:
as §1

The test system of a further data set is K562. The experiment in a line: Cytotoxicity against human K562 cells after 3 days by MTT assay. It is filed as functional, cell-based. The following applies: K562, 72 h. The method, boiled down:
as §1
(Tetrazolium dyes change colour on reduction, which living cells bring about.)

A further data set concerns SK-MEL-28. The experiment in a line: Cytotoxicity against human SK-MEL-28 cells after 3 days by MTT assay. The following applies: SK-MEL-28, 72 h. It is filed as functional, cell-based. The method, boiled down:
as §1

The test system of the next data set is SK-OV-3. Briefly: Cytotoxicity against human SKOV3 cells after 3 days by MTT assay. It is filed as functional, cell-based. The following applies: SK-OV-3, 72 h. The method, boiled down: as §1
For the next data set, the system named is SF-268. The experiment in a line: Cytotoxicity against human SF268 cells after 3 days by MTT assay. The class given is functional, cell-based. The following applies: SF-268, 72 h. The gist of the method:
as §1

Another data set has as its system KB. The experiment in a line: Cytotoxicity against human KB cells after 3 days by MTT assay. It is filed as functional, cell-based. The following applies: 72 h. The gist of the method: as §1
The test system of a further data set is G-361. The experiment in a line: Cytotoxicity against human G361 cells after 3 days by MTT assay. The class given is functional, cell-based. The following applies: G-361, 72 h. The gist of the method: as §1
Data set [1] is described as follows: Toxicity in ip dosed mouse assessed as mortality after 24 hrs. The class given is organism-based. The following applies: in vivo. The method, boiled down:
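Lorke two-phase design in mice, single intraperitoneal dose per group. Phase 1: three groups of three animals, each group one dose, observed 24 h for mortality and general behaviour. Phase 2: 3–4 groups of one mouse, doses chosen from phase 1 findings, observed 24 h. LD50 taken as geometric mean of lowest lethal dose and highest non-lethal dose; reported in mg/kg.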

For the next data set, the system named is NCI-H460. Briefly: Cytotoxicity against human NCI-H460 cells after 3 days by MTT assay. It is filed as functional, cell-based. The following applies: NCI-H460, 72 h. The method, boiled down: as §1
The test system of a further data set is NB1. The experiment in a line: Cytotoxicity against human NB-1 cells after 3 days by MTT assay. It is filed as functional, cell-based. The following applies: NB1, 72 h. The gist of the method:
as §1

The next data set deals with HL-60. Briefly: Cytotoxicity against human HL60 cells after 3 days by MTT assay. The class given is functional, cell-based. The following applies: HL-60, 72 h.
Data set [2] is described as follows: Cytotoxicity against human RKOp27 cells after 3 days by MTT assay. It is filed as functional, cell-based. The following applies: RKOp27, 72 h. The method, boiled down:
as §1

For orientation: pIC50 means the negative decadic logarithm of the IC50, by convention in mol/L. Read a high pIC50 as a low IC50. As usually defined, the LD50 is the dose at which mortality reaches 50%. Take `Cl.N=c1[nH]c(=O)[nH]c2nc(SCc3nc4ccccc4[nH]3)nc(-c3ccccc3)c12`: the negative-log IC50 (pIC50) in the data set with GOTO is 8.05; in the data set on U-937, 8.54; in the data set on K562, 7.83; in the data set on SK-MEL-28, 8.05; in the data set on SK-OV-3, 8.49; in the data set on SF-268, 8.55. Also, the pIC50 in the data set on KB was 8.60; in the data set with G-361 it was 8.49; with NCI-H460, 8.55; with NB1, 7.95; in the data set with HL-60, 8.51; in data set [2], 8.57. The LD50 at 24 h in [1] stood at 346 mg/kg.
On to `CCNc1nc(SCc2nc3ccccc3[nH]2)nc(-c2ccccc2)c1C#N`, for which the pIC50 was 8.40 in the data set with GOTO; 8.58 in the data set with U-937; 8.36 in the data set with K562; 8.28 in the data set with SK-MEL-28; 8.13 in the data set on SK-OV-3; 8.13 in the data set on SF-268. Also, the pIC50 in the data set on KB was 8.13; with G-361, 8.36; in the data set on NCI-H460, 8.54; with NB1 it was 8.58; in the data set on HL-60, 8.40; in data set [2], 8.13. Also, the LD50 at 24 h in [1] amounted to 325 mg/kg.
Take `CN1CCN(c2nc(SCc3nc4ccccc4[nH]3)nc(-c3ccccc3)c2C#N)CC1`: the pIC50 in the data set on GOTO is 8.47; in the data set on U-937, 8.17; in the data set with K562, 8.62; with SK-MEL-28 it was 7.70; in the data set on SK-OV-3, 5.80; in the data set on SF-268, 8.16. The pIC50 is 8.57 with KB; 7.83 in the data set with G-361; 8.55 with NCI-H460; 8.62 in the data set on NB1; 8.55 in the data set on HL-60; 8.27 in data set [2]. Further, the median lethal dose (LD50) at 24 h in data set [1] amounted to 384 mg/kg.
On to `Cc1ccc(S(=O)(=O)N2CCN(c3nc(SCc4nc5ccccc5[nH]4)nc(-c4ccccc4)c3C#N)CC2)cc1`, for which the pIC50 in the data set with GOTO is 8.36; with U-937, 8.39; with K562 it was 7.95; in the data set with SK-MEL-28 it was 8.36; in the data set on SK-OV-3 it was 8.34; with SF-268, 8.11. Further, the pIC50 in the data set with KB is 8.48; with G-361, 8.36; in the data set on NCI-H460, 7.64; in the data set on NB1, 8.17; in the data set with HL-60 it was 8.37; in data set [2], 8.60. The LD50 at 24 h in data set [1] was found to be 345 mg/kg.
As to `N#Cc1c(-c2ccccc2)nc(SCc2nc3ccccc3[nH]2)nc1N1CCN(S(=O)(=O)c2ccccc2)CC1`, the pIC50 is 8.24 in the data set with GOTO; 8.21 in the data set on U-937; 8.52 with K562; 8.19 in the data set on SK-MEL-28; 8.56 in the data set with SK-OV-3; 8.54 in the data set with SF-268. For the same compound, the negative logarithm of the IC50 (pIC50) was 8.52 in the data set with KB; 8.06 in the data set on G-361; 8.34 in the data set on NCI-H460; 8.48 in the data set on NB1; 8.37 in the data set with HL-60; 8.13 in data set [2]. The LD50 at 24 h in [1] is 327 mg/kg.
Consider `N#Cc1c(-c2ccccc2)nc(SCc2nc3ccccc3[nH]2)nc1N1CCN(S(=O)(=O)c2ccccc2[N+](=O)[O-])CC1`, for which the pIC50 is 8.52 with GOTO; 8.48 in the data set on U-937; 7.83 in the data set with K562; 8.05 with SK-MEL-28; 8.49 in the data set on SK-OV-3; 8.52 with SF-268. Besides, the negative logarithm of the IC50 (pIC50) in the data set on KB was 8.35; in the data set with G-361, 8.02; with NCI-H460, 8.43; in the data set on NB1, 8.60; with HL-60, 8.56; in data set [2], 8.25. The LD50 at 24 h in data set [1] is 325 mg/kg.
On to `N#Cc1c(NN)nc(SCc2nc3ccccc3[nH]2)nc1-c1ccccc1`, for which the negative-log IC50 (pIC50) is 8.57 in the data set with GOTO; 8.41 in the data set on U-937; 7.83 in the data set on K562; 8.52 in the data set on SK-MEL-28; 8.57 in the data set on SK-OV-3; 8.56 in the data set on SF-268. Also, the pIC50 in the data set with KB was 8.59; with G-361 it was 7.83; in the data set on NCI-H460, 8.59; in the data set on NB1 it was 8.27; with HL-60, 7.92; in data set [2] it was 8.59. Moreover, the 50% lethal dose (LD50) at 24 h in [1] is 344 mg/kg.
Take `N#Cc1c(NNC(N)=S)nc(SCc2nc3ccccc3[nH]2)nc1-c1ccccc1`: the negative-log IC50 (pIC50) with GOTO is 8.59; with U-937, 8.52; in the data set on K562 it was 8.05; in the data set on SK-MEL-28, 8.49; in the data set on SK-OV-3 it was 8.52; in the data set with SF-268, 8.47. The pIC50 in the data set with KB is 8.52; with G-361 it was 8.40; in the data set on NCI-H460, 8.47; in the data set with NB1 it was 8.24; in the data set on HL-60 it was 8.34; in data set [2], 8.49. Besides, the median lethal dose (LD50) at 24 h in [1] is 345 mg/kg.
On to `N#Cc1c(Nc2ccncc2)nc(SCc2nc3ccccc3[nH]2)nc1-c1ccccc1`, for which the pIC50 in the data set with GOTO was 8.59; in the data set with U-937, 8.13; in the data set with K562, 8.00; in the data set on SK-MEL-28, 8.35; in the data set on SK-OV-3 it was 8.35; in the data set with SF-268, 8.62. Also, the negative-log IC50 (pIC50) with KB was 8.49; with G-361, 8.59; in the data set with NCI-H460, 8.56; in the data set on NB1, 8.17; in the data set on HL-60, 8.56; in data set [2], 8.24. The median lethal dose (LD50) at 24 h in data set [1] is 316 mg/kg.
For `Nc1ccn([C@@H]2O[C@H](CO)[C@@H](O)[C@@H]2O)c(=O)n1` [CYTARABINE], the pIC50 in the data set with SF-268 was 5.11.
For `ClCc1nc2ccccc2[nH]1`, the 50% lethal dose (LD50) at 24 h in data set [1] is 253 mg/kg.
On to `N#Cc1c(Nc2nccs2)nc(SCc2nc3ccccc3[nH]2)nc1-c1ccccc1`, for which the pIC50 in the data set on GOTO was 8.29; in the data set with U-937 it was 8.42; in the data set with K562 it was 7.83; in the data set on SK-MEL-28, 8.05; with SK-OV-3, 8.24; in the data set with SF-268, 8.59. The pIC50 was 7.83 with KB; 7.92 in the data set on G-361; 8.47 in the data set on NCI-H460; 8.49 with NB1; 7.92 in the data set with HL-60; 8.49 in data set [2]. Further, the LD50 at 24 h in data set [1] is 349 mg/kg.
Take `N#Cc1c(-c2ccccc2)nc(SCc2nc3ccccc3[nH]2)nc1N1CCN(C(=O)c2ccccc2)CC1`: the pIC50 was 8.06 with GOTO; 8.57 in the data set with U-937; 8.47 in the data set with K562; 8.05 in the data set with SK-MEL-28; 8.40 in the data set with SK-OV-3; 8.55 with SF-268. Moreover, the negative logarithm of the IC50 (pIC50) is 8.52 in the data set on KB; 8.62 in the data set with G-361; 8.49 in the data set with NCI-H460; 8.13 in the data set on NB1; 8.17 in the data set on HL-60; 8.59 in [2]. Besides, the LD50 at 24 h in data set [1] worked out at 327 mg/kg.
As to `Nc1ccn([C@@H]2O[C@H](CO)[C@@H](O)C2(F)F)c(=O)n1` [GEMCITABINE HYDROCHLORIDE], the pIC50 with NCI-H460 is 5.67.
On to `COc1cccc2c1C(=O)c1c(O)c3c(c(O)c1C2=O)C[C@@](O)(C(=O)CO)C[C@@H]3O[C@H]1C[C@H](N)[C@H](O)[C@H](C)O1` [DOXORUBICIN], for which the pIC50 in the data set with K562 is 8.21; in the data set with SK-OV-3, 5.38.
Compound `CCCCCOC(=O)Nc1nc(=O)n([C@@H]2O[C@H](C)[C@@H](O)[C@H]2O)cc1F` [CAPECITABINE] had a negative-log IC50 (pIC50) in [2] of 5.36.
On to `O=c1[nH]cc(F)c(=O)[nH]1` [FLUOROURACIL], for which the negative logarithm of the IC50 (pIC50) in the data set with KB was 5.35.
